According to ChEMBL document CHEMBL1123865, “Synthesis and antitumor activity of N-terminal proline-containing peptide-(chloroethyl)nitrosoureas” (J Med Chem, 1987):
Calls of active or inactive are those of the source. The calls are words filed in the database; no cut-off is given here. Peptide text beside a SMILES is read from it. * marks the point of attachment. Carbamoyl(2-ClEt,NO) = O=NN(CCCl)C(=O)*; Boc = CC(C)(C)OC(=O)*; For = O=C*

What was measured:
L1210 [1] = experiment: Antitumor activity against L1210 Leukemia in mice at a dose of 30 mg/kg was determined.; type: functional, Mus musculus
In short: (§1)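 L1210 leukemia in mice, 10 per group, treated with one ip injection 1 day after tumor transplantation at 0.1 mL/10 g body weight. Dose was dissolved in 0.2 mL DMSO and diluted to 10 mL with 0.9% NaCl. Controls received saline or solvent. %ILS = [(T − C)/C] × 100, using median survival days. Cures were scored on day 60 post-transplant.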

[2] = Antitumor activity against L1210 Leukemia in mice expressed as 50% lethal dose was determined at 200 mg/kg; type: ADME, organism-based; parameters: dose 200 mg/kg; details: mouse, in vivo
L1210 [3] = experiment: Antitumor activity against L1210 Leukemia in mice at a dose of 100 mg/kg was determined.; type: functional, Mus musculus; in short: as §1
L1210 [4] = experiment: Antitumor activity against L1210 Leukemia in mice at a dose of 100 mg/kg expressed as percent of increase in life span after day 60s was determined.; type: functional; details: Mus musculus
In short: (§2)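 L1210 leukemia-bearing mice, 10 per group; controls got saline or solvent. Dose was dissolved in 0.2 mL DMSO, diluted to 10 mL with 0.9% NaCl, and given as one ip injection (0.1 mL/10 g body weight) 1 day after transplantation. %ILS = [(T − C)/C] × 100 from median survival days, treated versus untreated. Cures were counted on day 60 after transplantation.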

L1210 [5] = experiment: Antitumor activity against L1210 Leukemia in mice at a dose of 200 mg/kg was determined.; type: functional, Mus musculus; in short: as §1
L1210 [6] = experiment: Antitumor activity against L1210 Leukemia in mice at a dose of 200 mg/kg expressed as percent of increase in life span after day 60s was determined.; type: functional; details: Mus musculus; in short: as §2
L1210 [7] = experiment: Antitumor activity against L1210 Leukemia in mice at a dose of 30 mg/kg expressed as percent of increase in life span after day 60s was determined.; type: functional; details: Mus musculus; in short: as §2
[8] = Antitumor activity against L1210 Leukemia in mice expressed as 50% lethal dose was determined at a dose of 130 mg/kg; type: ADME, organism-based; parameters: dose 130 mg/kg; details: mouse, in vivo
L1210 [9] = experiment: Antitumor activity against L1210 Leukemia in mice at a dose of 130 mg/kg was determined.; type: functional, Mus musculus
[10] = Antitumor activity against L1210 Leukemia in mice expressed as 50% lethal dose was determined at a dose of 100 mg/kg; type: ADME, organism-based; parameters: dose 100 mg/kg; details: mouse, in vivo
L1210 [11] = experiment: Antitumor activity against L1210 Leukemia in mice at a dose of 30 mg/kg expressed as percent of increase in life span after day 60s was determined; no effect; type: functional, organism-based; parameters: dose 30 mg/kg; details: Mus musculus; in short: as §2
L1210 [12] = experiment: Antitumor activity against L1210 Leukemia in mice at a dose of 100 mg/kg expressed as percent of increase in life span after day 60s was determined; no effect; type: functional, organism-based; parameters: dose 100 mg/kg; details: Mus musculus; in short: as §2
L1210 [13] = experiment: Antitumor activity against L1210 Leukemia in mice at a dose of 200 mg/kg expressed as percent of increase in life span or the percent of surviving animals on day 60 was determined.; type: functional; details: Mus musculus, L1210, 1440 h; in short: as §2
L1210 [14] = experiment: Antitumor activity against L1210 Leukemia in mice at a dose of 50 mg/kg expressed as percent of increase in life span after day 60s was determined.; type: functional; details: Mus musculus; in short: as §2
L1210 [15] = experiment: Antitumor activity against L1210 Leukemia in mice at a dose of 50 mg/kg was determined.; type: functional, Mus musculus; in short: as §1

Row | SMILES | LD50 [2] | MED (L1210 [3]) | ILS at 100 mg/kg (L1210 [4]) | MED (L1210 [5]) | also measured
1 | CC(C)[C@H](NC(=O)[C@@H]1CCCN1C(=O)[C@H](CCCCNC=O)NC(=O)N(CCCl)N=O)C(N)=O | 260 mg/kg | 0.2 mmol/kg | 110% | 0.4 mmol/kg | MED (L1210 [1]): 0.059 mmol/kg; ILS at 200 mg/kg (L1210 [6]): 190%; ILS at 30 mg/kg (L1210 [7]): 70%
2 | CC(C)[C@H](NC(=O)[C@@H]1CCCN1C(=O)[C@H](CCCCN)NC(=O)N(CCCl)N=O)C(N)=O.Cl | – | – | – | – | LD50 [8]: 175 mg/kg; MED (L1210 [9]): 0.25 mmol/kg
3 | CC(C)[C@H](NC(=O)[C@@H]1CCCN1C(=O)[C@H](CCCCNC(=O)N(CCCl)N=O)NC(=O)N(CCCl)N=O)C(N)=O | – | 0.16 mmol/kg | 380% | – | LD50 [10]: 250 mg/kg
4 | CC(C)[C@H](NC(=O)[C@@H]1CCCN1C(=O)N(CCCl)N=O)C(N)=O | – | 0.28 mmol/kg | – | – | LD50 [10]: 150 mg/kg
5 | NC(=O)C1CCCN1C(=O)N(CCCl)N=O (centres undefined) | – | 0.403 mmol/kg | 420% | – | LD50 [10]: 140 mg/kg
6 | CC(C)[C@H](NC(=O)[C@@H]1CCCN1C(=O)[C@H](CCCCNOC(=O)C(C)(C)C)NC(=O)[C@@H]1CCCN1C(=O)N(CCCl)N=O)C(N)=O | – | – | – | – | ILS (L1210 [11]): inactive; ILS (L1210 [12]): inactive
7 | CC(C)[C@H](NC(=O)[C@@H]1CCCN1C(=O)[C@@H](N)CCCCNC=O)C(N)=O.Cl (H-Lys(For)-Pro-Val-NH2) | – | 0.24 mmol/kg | – | – | ILS (L1210 [12]): inactive
8 | CC(C)[C@H](NC(=O)[C@@H]1CCCN1C(=O)[C@H](CCCCNC(=O)OC(C)(C)C)NC(=O)[C@@H]1CCCN1C(=O)N(CCCl)N=O)C(N)=O ({Carbamoyl(2-ClEt,NO)}-PK(Boc)PV-NH2) [listing 1 of 2 here] | 300 mg/kg | – | – | – | –
9 | CC(C)[C@H](NC(=O)[C@@H]1CCCN1C(=O)[C@H](CCCCNC(=O)OC(C)(C)C)NC(=O)[C@@H]1CCCN1C(=O)N(CCCl)N=O)C(N)=O ({Carbamoyl(2-ClEt,NO)}-PK(Boc)PV-NH2) [listing 2 of 2 here] | – | 0.15 mmol/kg | – | 0.3 mmol/kg | MED (L1210 [1]): 0.045 mmol/kg; ILS at 200 mg/kg (L1210 [13]): 30%
10 | CC(C)[C@H](NC(=O)[C@@H]1CCCN1C(=O)[C@H](CCCCNC(=O)N(CCCl)N=O)NC(=O)[C@@H]1CCCN1C(=O)N(CCCl)N=O)C(N)=O ({Carbamoyl(2-ClEt,NO)}-PK(Carbamoyl(2-ClEt,NO))PV-NH2) | 220 mg/kg | 0.14 mmol/kg | – | 0.28 mmol/kg | MED (L1210 [1]): 0.042 mmol/kg; ILS at 200 mg/kg (L1210 [6]): 120%; ILS at 30 mg/kg (L1210 [7]): 100%
11 | CC(C)[C@H](NC(=O)[C@@H]1CCCN1C(=O)[C@H](CCCCNC=O)NC(=O)[C@@H]1CCCN1C(=O)N(CCCl)N=O)C(N)=O ({Carbamoyl(2-ClEt,NO)}-PK(For)PV-NH2) | 250 mg/kg | 0.16 mmol/kg | 80% | 0.32 mmol/kg | ILS at 50 mg/kg (L1210 [14]): 40%; ILS at 200 mg/kg (L1210 [6]): 80%; MED (L1210 [15]): 0.083 mmol/kg
